The results in this text go back to the array DNA melting data of Ke et al. (doi:10.1101/2024.01.08.574731).

Data set [1] in a line: folding enthalpy; higher = less favourable; fluorescence melt of hairpins on a sequencing array, two-state fit. Conditions: sodium 0.088 M. In a few lines: (§1)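 Hairpins were imaged by Cy3 fluorescence on a sequenced MiSeq flow cell with annealed Cy3 and quencher oligos, in 50 mM Na-HEPES pH 8.0, 25 mM NaCl, in 2.5 °C steps up to 60 °C. Bootstrapped two-state fits of normalised signals gave melting temperature and folding enthalpy. Four replicates were combined by inverse variance, and fitted temperatures were raised by 9.35 °C to match UV melts.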

Data set [2] in a line: melting temperature; fluorescence melt of hairpins on a sequencing array, two-state fit, raised by 9.35 °C to match UV melts. Conditions: sodium 0.088 M. An outline of the steps: as §1

Turning to GATAGCCGAAAGGCATC (((.(((....)))))), in data set [1], the folding enthalpy is -12.2 kcal/mol. Further, the Tm in data set [2] turned out to be 43.3 °C.
For GATAGCCGAAAGGCCATC (((.(((....))).))), in that order: -13.8 kcal/mol and 39.6 °C.
As to GATAGCGAAAGCTTATC ((((((....))).))), the folding enthalpy in data set [1] was -13.7 kcal/mol. For the same sequence, the Tm in data set [2] was 39 °C.
GATAGCGCGAAAGCGATC (((..(((....)))))): in data set [1], the folding enthalpy is -9.46 kcal/mol. In data set [2], the Tm came to 32.2 °C.
With GATAGTGGAAACACTACC (.(((((....))))).), in data set [1], the folding enthalpy is -12.4 kcal/mol. In data set [2], the Tm worked out at 33.1 °C.
For GATAGTGGAAACACTGTC ((.((((....)))).)), in that order: -29.7 kcal/mol and 43.4 °C.
Taken in the same sequence, the figures for GATATACGAAAGTAATC (((.(((....)))))) were -9.45 kcal/mol and 23.8 °C.
As to GATATCCCGAAAGGGATC (((..(((....)))))), the folding enthalpy in data set [1] is -8.05 kcal/mol. For the same sequence, the Tm in data set [2] turned out to be 32.5 °C.
For GATATCGGAAACGATATC (((((((....))))))), in that order: -42.4 kcal/mol and 56.7 °C.
For GATATGACGAAAGTCATC (((..(((....)))))), in that order: -10.7 kcal/mol and 33.3 °C.
Regarding GATATTCCGAAAGGAATC (((..(((....)))))), the folding enthalpy in data set [1] was -11.4 kcal/mol. The Tm in data set [2] came to 32.7 °C.
Taken in the same sequence, the figures for GATATTGGAAACAATGTC ((.((((....)))).)) were -30.9 kcal/mol and 36.3 °C.
Take GATCAAAACCTTGATC ((((((....)))))): the folding enthalpy in data set [1] is -32.5 kcal/mol. For the same sequence, the Tm in data set [2] came to 44.4 °C.
On to GATCAAAACGTTGATC ((((((....)))))), for which the folding enthalpy in data set [1] was -28.1 kcal/mol. Moreover, the Tm in data set [2] was 39.8 °C.
For GATCAAAACTTGATC ((((((...)))))), in that order: -27.6 kcal/mol and 41.7 °C.
Regarding GATCAAAATGTTGATC ((((((....)))))), the folding enthalpy in data set [1] was -28.1 kcal/mol. For the same sequence, the Tm in data set [2] worked out at 38.4 °C.
For GATCAAAATTTGATC ((((((...)))))), in that order: -26.4 kcal/mol and 39.3 °C.
With GATCAAACACTTGATC ((((((....)))))), in data set [1], the folding enthalpy is -28.7 kcal/mol. In addition, in data set [2], the Tm was 37.9 °C.
With GATCAAACATTTGATC ((((((....)))))), the folding enthalpy in data set [1] is -30.2 kcal/mol. Further, in data set [2], the Tm is 42.4 °C.
On to GATCAAACCTTTGATC ((((((....)))))), for which the folding enthalpy in data set [1] was -30.1 kcal/mol. For the same sequence, the Tm in data set [2] was determined as 46 °C.
Regarding GATCAAAGTCTTGATC ((((((....)))))), the folding enthalpy in data set [1] was -31.1 kcal/mol. Besides, the Tm in data set [2] was 41.7 °C.
For GATCAAAGTTTTGATC ((((((....)))))), the folding enthalpy in data set [1] is -29.2 kcal/mol. Further, the Tm in data set [2] is 46.1 °C.
For GATCAAATCTTGATC ((((((...)))))), in that order: -27.8 kcal/mol and 42 °C.
Taken in the same sequence, the figures for GATCAAATGCTTGATC ((((((....)))))) were -29.6 kcal/mol and 41.5 °C.
Turning to GATCAACAACTTGATC ((((((....)))))), the folding enthalpy in data set [1] was -35.1 kcal/mol. The Tm in data set [2] stood at 38.4 °C.
For GATCAACAATTTGATC ((((((....)))))), the folding enthalpy in data set [1] was -26.8 kcal/mol. Besides, the Tm in data set [2] came out at 38 °C.
Regarding GATCAACCAATTGATC ((((((....)))))), the folding enthalpy in data set [1] was -32.7 kcal/mol. Also, in data set [2], the Tm was 39 °C.
Consider GATCAACCATTGATC ((((((...)))))), for which the folding enthalpy in data set [1] is -29 kcal/mol. Moreover, the Tm in data set [2] worked out at 38.8 °C.
For GATCAACCTCTTGATC ((((((....)))))), in that order: -30.3 kcal/mol and 43.5 °C.
For GATCAACGAATTGATC ((((((....)))))), in that order: -25.8 kcal/mol and 38.5 °C.
Taken in the same sequence, the figures for GATCAACGGCTTGATC ((((((....)))))) were -28.7 kcal/mol and 42.4 °C.
On to GATCAACTCCTTGATC ((((((....)))))), for which, in data set [1], the folding enthalpy was -36.6 kcal/mol. Moreover, the Tm in data set [2] was found to be 44.2 °C.
Taken in the same sequence, the figures for GATCAACTCGTTGATC ((((((....)))))) were -42.6 kcal/mol and 57.5 °C.
As for GATCAACTGTTTGATC ((((((....)))))), the folding enthalpy in data set [1] was -32.3 kcal/mol. Also, the Tm in data set [2] is 43.2 °C.
On to GATCAACTTGTTGATC ((((((....)))))), for which the folding enthalpy in data set [1] is -51.7 kcal/mol. Moreover, the Tm in data set [2] turned out to be 60.5 °C.
Taken in the same sequence, the figures for GATCAAGAATTGATC ((((((...)))))) were -34.6 kcal/mol and 51.9 °C.
For the sequence GATCAAGACATTGATC ((((((....)))))), the folding enthalpy in data set [1] was -38.8 kcal/mol. The Tm in data set [2] came to 50.1 °C.
Taken in the same sequence, the figures for GATCAAGCCCTTGATC ((((((....)))))) were -49.1 kcal/mol and 49.4 °C.
